Source: ChEMBL document CHEMBL2046328, “Structure-based design of rhodanine-based acylsulfonamide derivatives as antagonists of the anti-apoptotic Bcl-2 protein” (Bioorg Med Chem, 2012)
Converted amounts (≈) assume the structure as drawn.

Experiments:
[1] = Antiproliferative activity against mouse B16/F10 cells after 48 hrs by MTT assay; type: functional, cell-based; settings: B16-F10, 48 h
Procedure, shortened: (§1)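 Cells were seeded at 7×10^3 per well and grown 24 h, then exposed to compounds for 48 h. MTT was added for 6 h, followed by 10% SDS in 0.01 N HCl for 4 h at 37 °C, and absorbance was read at 570 nm. Survival is expressed relative to untreated cells. IC50 came from 6-well replicates in at least two independent experiments.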

PC-3 = experiment: Antiproliferative activity against human PC3 cells after 48 hrs by MTT assay; type: functional, cell-based; settings: PC-3, 48 h; procedure, shortened: as §1
[2] = Inhibition of FAM-Bak-BH3 binding to human N-terminal His6-tagged Bcl2 isoform 2 after 4 hrs by fluorescence polarization assay
HepG2 = experiment: Antiproliferative activity against human HepG2 cells after 48 hrs by MTT assay; type: functional, cell-based; settings: HepG2, 48 h; procedure, shortened: as §1

IC50 (PC-3) [µg/mL]	Ki [2] [nM]	IC50 (HepG2) [µg/mL]	Compound	IC50 [1] [µg/mL]
16 (≈ 29.6 µM)	20	21 (≈ 38.9 µM)	Cc1ccc(S(=O)(=O)NC(=O)[C@H](Cc2ccccc2)NC2=NC(=O)/C(=C/c3ccccc3Cl)S2)cc1	12.2 (≈ 22.6 µM)
15 (≈ 30.8 µM)	–	20.2 (≈ 41.4 µM)	COc1ccccc1/C=C1\SC(N[C@H](C(=O)NS(=O)(=O)c2ccc(C)cc2)C(C)C)=NC1=O	13.5 (≈ 27.7 µM)
15.6 (≈ 30.8 µM)	–	13.3 (≈ 26.4 µM)	Cc1ccc(S(=O)(=O)NC(=O)[C@H](CC(C)C)NC2=NC(=O)/C(=C/c3ccccc3Cl)S2)cc1	8.52 (≈ 16.8 µM)
20.3 (≈ 41.6 µM)	672	12.8 (≈ 26.2 µM)	COc1ccc(/C=C2\SC(N[C@H](C(=O)NS(=O)(=O)c3ccc(C)cc3)C(C)C)=NC2=O)cc1	11.6 (≈ 23.8 µM)
16.8 (≈ 33.1 µM)	–	16.5 (≈ 32.6 µM)	Cc1ccc(S(=O)(=O)NC(=O)[C@H](CC(C)C)NC2=NC(=O)/C(=C/c3cccc(Cl)c3)S2)cc1	13.4 (≈ 26.4 µM)
11.9 (≈ 26 µM)	3010	18.2 (≈ 39.8 µM)	Cc1ccc(S(=O)(=O)NC(=O)[C@@H](NC2=NC(=O)/C(=C/c3ccccc3)S2)C(C)C)cc1	7.46 (≈ 16.3 µM)
11.9 (≈ 24.1 µM)	25	21.2 (≈ 43.2 µM)	Cc1ccc(S(=O)(=O)NC(=O)[C@@H](NC2=NC(=O)/C(=C/c3ccccc3Cl)S2)C(C)C)cc1	8.8 (≈ 17.9 µM)
15.3 (≈ 31.3 µM)	–	16.4 (≈ 33.6 µM)	Cc1ccc(S(=O)(=O)NC(=O)[C@H](CC(C)C)NC2=NC(=O)/C(=C/c3ccccc3F)S2)cc1	11.3 (≈ 23.1 µM)
16.4 (≈ 28.1 µM)	310	16.6 (≈ 28.5 µM)	Cc1ccc(S(=O)(=O)NC(=O)[C@H](Cc2ccccc2)NC2=NC(=O)/C(=C/c3ccc(-c4ccccc4)cc3)S2)cc1	12.5 (≈ 21.6 µM)
22.1 (≈ 42.1 µM)	–	18.7 (≈ 35.8 µM)	Cc1ccc(S(=O)(=O)NC(=O)[C@H](Cc2ccccc2)NC2=NC(=O)/C(=C/c3ccccc3F)S2)cc1	11.9 (≈ 22.7 µM)

Compound	IC50 (PC-3) [µg/mL]	Ki [2] [nM]	IC50 (HepG2) [µg/mL]	IC50 [1] [µg/mL]
Cc1cc2c(C(C)C)c(O)c(O)c(C=O)c2c(O)c1-c1c(C)cc2c(C(C)C)c(O)c(O)c(C=O)c2c1O [GOSSYPOL]	6.71 (≈ 12.9 µM)	334	10.2 (≈ 19.6 µM)	5.56 (≈ 10.7 µM)
